Laboratory results taken from ChEMBL document CHEMBL5724801, “EUbOPEN Chemogenomics Library - Multiplex” (2024).
“And” between values parts separate entries of the source, which are not always exact repeats. Identical values can stand only once.

Test system: HEK-293T
Assay: Multiplex assay against HEK293T
Format: toxicity, cell-based
Settings: human
Summary of the method: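 Hoechst33342, BioTracker Green Microtubule Cytoskeleton Dye, MitoTracker Red and Annexin V Alexa Fluor 680 were added to live cells at seeding, and imaging on a CQ1 microscope at 37°C and 5% CO2 followed compound addition. Gating by CellPathfinder machine learning separated cells into Hoechst high-intensity objects or normal cells, then normal cells into healthy, pyknosed or fragmented nuclei, then pyknosed cells into mitotic or apoptotic. Per cents of healthy-nucleus cells are reported for the tubulin, mitochondrial-mass and membrane-permeability phenotypes.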

[1] = 12 h, 1 µM, compound concentration 1 uM
[2] = 12 h, 10 µM, compound concentration 10 uM
[3] = 24 h, 1 µM, compound concentration 1 uM
[4] = 24 h, 10 µM, compound concentration 10 uM
[5] = 48 h, 1 µM, compound concentration 1 uM
[6] = 48 h, 10 µM, compound concentration 10 uM

Structure (SMILES): Cc1sc2c(c1C)C(c1ccc(Cl)cc1)=N[C@H](CC(=O)OC(C)(C)C)c1nnc(C)n1-2
- Population Apoptotic (%) [1]: 40% and 44%
- Population Fragmented Nuclei (%) [1]: 8% and 6%
- Population Healthy Nuclei (%) [1]: 80% and 76%
- Population Hoechst High Intensity Objects (%) [1]: 8% and 9%
- Population Membrane Permeable-Phenotype (%) [1]: 0%
- Population Mitochondria Different-Phenotype (%) [1]: 49% and 65%
- Population Mitotic Cells (%) [1]: 60% and 55%
- Population Normal (%) [1]: 91% and 90%
- Population Pyknosed Nuclei (%) [1]: 10% and 17%
- Population Tubulin-Different-Phenotype (%) [1]: 32% and 26%
- Total Cell Count [1]: 478 and 333
- Population Apoptotic (%) [2]: 41% and 66%
- Population Fragmented Nuclei (%) [2]: 7% and 5%
- Population Healthy Nuclei (%) [2]: 76% and 72%
- Population Hoechst High Intensity Objects (%) [2]: 7% and 10%
- Population Membrane Permeable-Phenotype (%) [2]: 0%
- Population Mitochondria Different-Phenotype (%) [2]: 74% and 90%
- Population Mitotic Cells (%) [2]: 58% and 33%
- Population Normal (%) [2]: 92% and 89%
- Population Pyknosed Nuclei (%) [2]: 15% and 21%
- Population Tubulin-Different-Phenotype (%) [2]: 67% and 70%
- Total Cell Count [2]: 395 and 303
- Population Apoptotic (%) [3]: 32%
- Population Fragmented Nuclei (%) [3]: 10%
- Population Healthy Nuclei (%) [3]: 76% and 82%
- Population Hoechst High Intensity Objects (%) [3]: 5% and 6%
- Population Membrane Permeable-Phenotype (%) [3]: 0%
- Population Mitochondria Different-Phenotype (%) [3]: 29% and 43%
- Population Mitotic Cells (%) [3]: 68% and 67%
- Population Normal (%) [3]: 94% and 93%
- Population Pyknosed Nuclei (%) [3]: 13% and 6%
- Population Tubulin-Different-Phenotype (%) [3]: 19% and 11%
- Total Cell Count [3]: 609 and 479
- Population Apoptotic (%) [4]: 41% and 49%
- Population Fragmented Nuclei (%) [4]: 8% and 3%
- Population Healthy Nuclei (%) [4]: 68% and 76%
- Population Hoechst High Intensity Objects (%) [4]: 4% and 6%
- Population Membrane Permeable-Phenotype (%) [4]: 0% and 1%
- Population Mitochondria Different-Phenotype (%) [4]: 64% and 76%
- Population Mitotic Cells (%) [4]: 58% and 50%
- Population Normal (%) [4]: 95% and 93%
- Population Pyknosed Nuclei (%) [4]: 23% and 19%
- Population Tubulin-Different-Phenotype (%) [4]: 46% and 47%
- Total Cell Count [4]: 468 and 378
- Population Apoptotic (%) [5]: 18% and 30%
- Population Fragmented Nuclei (%) [5]: 11% and 14%
- Population Healthy Nuclei (%) [5]: 80% and 79%
- Population Hoechst High Intensity Objects (%) [5]: 3% and 4%
- Population Membrane Permeable-Phenotype (%) [5]: 1% and 0%
- Population Mitochondria Different-Phenotype (%) [5]: 16% and 21%
- Population Mitotic Cells (%) [5]: 81% and 69%
- Population Normal (%) [5]: 96% and 95%
- Population Pyknosed Nuclei (%) [5]: 7% and 5%
- Population Tubulin-Different-Phenotype (%) [5]: 10% and 12%
- Total Cell Count [5]: 1012 and 685
- Population Apoptotic (%) [6]: 31% and 55%
- Population Fragmented Nuclei (%) [6]: 9% and 8%
- Population Healthy Nuclei (%) [6]: 73% and 76%
- Population Hoechst High Intensity Objects (%) [6]: 3% and 5%
- Population Membrane Permeable-Phenotype (%) [6]: 0%
- Population Mitochondria Different-Phenotype (%) [6]: 47% and 66%
- Population Mitotic Cells (%) [6]: 68% and 44%
- Population Normal (%) [6]: 96% and 94%
- Population Pyknosed Nuclei (%) [6]: 16% and 15%
- Population Tubulin-Different-Phenotype (%) [6]: 19% and 28%
- Total Cell Count [6]: 641 and 525

Structure (SMILES): COc1ccccc1N1CCN(C[C@@H](C(=O)NC(C)(C)C)c2ccccc2)CC1.Cl.Cl
- Population Apoptotic (%) [1]: 24% and 42%
- Population Fragmented Nuclei (%) [1]: 7% and 4%
- Population Healthy Nuclei (%) [1]: 77% and 76%
- Population Hoechst High Intensity Objects (%) [1]: 7% and 6%
- Population Membrane Permeable-Phenotype (%) [1]: 0%
- Population Mitochondria Different-Phenotype (%) [1]: 48% and 77%
- Population Mitotic Cells (%) [1]: 75% and 57%
- Population Normal (%) [1]: 92% and 93%
- Population Pyknosed Nuclei (%) [1]: 14% and 19%
- Population Tubulin-Different-Phenotype (%) [1]: 47% and 35%
- Total Cell Count [1]: 434 and 300
- Population Apoptotic (%) [2]: 62% and 58%
- Population Fragmented Nuclei (%) [2]: 7% and 5%
- Population Healthy Nuclei (%) [2]: 69%
- Population Hoechst High Intensity Objects (%) [2]: 7% and 16%
- Population Membrane Permeable-Phenotype (%) [2]: 0%
- Population Mitochondria Different-Phenotype (%) [2]: 88% and 79%
- Population Mitotic Cells (%) [2]: 37% and 41%
- Population Normal (%) [2]: 92% and 83%
- Population Pyknosed Nuclei (%) [2]: 23% and 25%
- Population Tubulin-Different-Phenotype (%) [2]: 74% and 59%
- Total Cell Count [2]: 333 and 231
- Population Apoptotic (%) [3]: 19% and 34%
- Population Fragmented Nuclei (%) [3]: 8% and 11%
- Population Healthy Nuclei (%) [3]: 81% and 76%
- Population Hoechst High Intensity Objects (%) [3]: 4% and 6%
- Population Membrane Permeable-Phenotype (%) [3]: 0%
- Population Mitochondria Different-Phenotype (%) [3]: 31% and 54%
- Population Mitotic Cells (%) [3]: 80% and 65%
- Population Normal (%) [3]: 95% and 93%
- Population Pyknosed Nuclei (%) [3]: 9% and 11%
- Population Tubulin-Different-Phenotype (%) [3]: 29% and 28%
- Total Cell Count [3]: 563 and 387
- Population Apoptotic (%) [4]: 45% and 66%
- Population Fragmented Nuclei (%) [4]: 8%
- Population Healthy Nuclei (%) [4]: 68% and 76%
- Population Hoechst High Intensity Objects (%) [4]: 7% and 14%
- Population Membrane Permeable-Phenotype (%) [4]: 0%
- Population Mitochondria Different-Phenotype (%) [4]: 77% and 73%
- Population Mitotic Cells (%) [4]: 54% and 33%
- Population Normal (%) [4]: 92% and 85%
- Population Pyknosed Nuclei (%) [4]: 23% and 15%
- Population Tubulin-Different-Phenotype (%) [4]: 61% and 48%
- Total Cell Count [4]: 377 and 251
- Population Apoptotic (%) [5]: 22% and 38%
- Population Fragmented Nuclei (%) [5]: 13% and 10%
- Population Healthy Nuclei (%) [5]: 78% and 80%
- Population Hoechst High Intensity Objects (%) [5]: 2% and 6%
- Population Membrane Permeable-Phenotype (%) [5]: 1% and 0%
- Population Mitochondria Different-Phenotype (%) [5]: 19% and 37%
- Population Mitotic Cells (%) [5]: 77% and 61%
- Population Normal (%) [5]: 97% and 93%
- Population Pyknosed Nuclei (%) [5]: 8% and 9%
- Population Tubulin-Different-Phenotype (%) [5]: 18% and 20%
- Total Cell Count [5]: 908 and 480
- Population Apoptotic (%) [6]: 50% and 62%
- Population Fragmented Nuclei (%) [6]: 14% and 10%
- Population Healthy Nuclei (%) [6]: 72% and 76%
- Population Hoechst High Intensity Objects (%) [6]: 6% and 5%
- Population Membrane Permeable-Phenotype (%) [6]: 0%
- Population Mitochondria Different-Phenotype (%) [6]: 59% and 58%
- Population Mitotic Cells (%) [6]: 49% and 37%
- Population Normal (%) [6]: 93% and 94%
- Population Pyknosed Nuclei (%) [6]: 13%
- Population Tubulin-Different-Phenotype (%) [6]: 44% and 36%
- Total Cell Count [6]: 467 and 375
